Assay results published in ChEMBL document CHEMBL4145611, “Discovery of Marinoquinolines as Potent and Fast-Acting Plasmodium falciparum Inhibitors with in Vivo Activity” (J Med Chem, 2018).
pEC50, pIC50: −log10 of the molar value. Calls of active or inactive are those of the source. The rule behind the calls is not given here.

How the values were obtained:
Plasmodium falciparum [1] = assay: Antiplasmodial activity against chloroquine-sensitive blood parasite forms of Plasmodium falciparum 3D7 infected in RBC by SYBR green assay; type: functional, organism-based; details: 3D7, Erythrocyte; for pIC50: read-out: IC50; for IC50: read-out: pIC50 (converted)
Method in brief: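 3D7 blood-stage cultures, sorbitol-synchronized twice beforehand, used at 5-10% parasitemia with >80% rings, diluted to 0.5% parasitemia and 2% hematocrit with graded compound (0.05% DMSO), triplicate; artesunate and chloroquine controls. SYBR green I lysis-buffer fluorescence at 485/535 nm; IC50 from curve fit relative to drug-free medium.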

HepG2 = assay: Cytotoxicity against human HepG2 cells assessed as reduction in cell viability after 24 hrs by MTT assay; type: cell-based; details: HepG2, 24 h
Method in brief: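 HepG2 cells in RPMI-1640 with 10% heat-inactivated serum, seeded 5×10^3 per well, allowed to adhere 18 h at 37 °C, then exposed to compound (400–6.2 µM) for 24 h at 37 °C, 5% CO2. MTT (5 mg/mL) for 3 h, formazan dissolved in DMSO, absorbance 570 nm with 630 nm background; viability as percent of untreated control.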

[2] = Therapeutic index, ratio of EC50 for human HepG2 cells to IC50 for chloroquine-sensitive blood parasite forms of Plasmodium falciparum 3D7; type: toxicity; details: read-out: TI
Plasmodium berghei [3] = assay: Antiplasmodial activity against Plasmodium berghei NK65 infected in Swiss mouse assessed as reduction in parasitemia at 50 mg/kg, po administered via gavage for 3 consecutive days post infection measured on day 9 post infection relative to control; type: functional; set-up: scale not given: the % may be the effect or the level left
Method in brief: (§1)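 P. berghei NK65 suppressive test: adult Swiss outbred mice (20±2 g) inoculated ip with 1×10^5 infected red cells, randomized to groups, dosed daily for three days by oral gavage or ip injection with test compound at 50 mg/kg in 3% (v/v) DMSO; CQ 20 mg/kg and vehicle groups in parallel. Giemsa-stained tail-blood smears on days 5, 7, 9; inhibition = [(C−T)/C]×100 versus untreated control.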

Plasmodium falciparum [4] = assay: Antiplasmodial activity against chloroquine-sensitive schizont form of Plasmodium falciparum 3D7 infected in RBC after 72 hrs by SYBR green assay; type: functional, organism-based; details: 3D7, Erythrocyte
Method in brief: (§2)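 Sorbitol-synchronized 3D7 cultures of each stage (or asynchronous) diluted to 0.5% parasitemia, 2% hematocrit, exposed to graded compound concentrations (0.05% DMSO) for 72 h in triplicate. Read-out: lysis buffer (20 mM Tris pH 7.5, 5 mM EDTA, 0.008% saponin, 0.08% Triton X-100) with SYBR green I 1:20000, fluorescence 485/535 nm, uninfected erythrocytes as background; IC50 by curve fitting versus drug-free growth.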

Plasmodium berghei [5] = assay: Antiplasmodial activity against Plasmodium berghei NK65 infected in Swiss mouse assessed as reduction in parasitemia at 50 mg/kg, po administered via gavage for 3 consecutive days post infection measured on day 7 post infection relative to control; type: functional; set-up: scale not given: the % may be the effect or the level left; method in brief: as §1
Plasmodium berghei [6] = assay: Antiplasmodial activity against Plasmodium berghei NK65 infected in Swiss mouse assessed as mouse survival at 50 mg/kg, po administered for 3 consecutive days post infection measured on day 9 post infection (reference value: 19 +/- 5 days); type: functional
Plasmodium berghei [7] = assay: Antiplasmodial activity against Plasmodium berghei NK65 infected in Swiss mouse assessed as reduction in parasitemia at 50 mg/kg, po administered via gavage for 3 consecutive days post infection measured on day 5 post infection relative to control; type: functional; set-up: scale not given: the % may be the effect or the level left; method in brief: as §1
Plasmodium falciparum [8] = assay: Antiplasmodial activity against chloroquine-sensitive asynchronous form of Plasmodium falciparum 3D7 infected in RBC after 72 hrs by SYBR green assay; type: functional, organism-based; details: 3D7, Erythrocyte; method in brief: as §2
Plasmodium falciparum [9] = assay: Antiplasmodial activity against chloroquine-sensitive trophozoite form of Plasmodium falciparum 3D7 infected in RBC after 72 hrs by SYBR green assay; type: functional, organism-based; details: 3D7, Erythrocyte; method in brief: as §2
[10] = Metabolic stability in rat liver microsomes assessed as compound remaining at 4 uM after 30 mins in presence of NADPH by HPLC analysis; type: ADME, microsome; details: read-out: Stability
Method in brief: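 Rat pooled liver microsomes (final 2 mg/mL protein) in 0.1 M phosphate buffer pH 7.4 with 30 mM MgCl2 and 10 mM NADPH; compounds at 4 µM final; verapamil 0.1 mM positive control. Reactions quenched with ice-cold acetonitrile at set times; parent remaining measured by LC-MS/MS; first-order depletion rate used to derive half-life.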

Plasmodium falciparum [11] = assay: Antiplasmodial activity against early ring stage form of Plasmodium falciparum assessed as induction of alterations in parasite morphology at 10 times IC50 concentration after 8 to 16 hrs by microscopic analysis; type: functional, organism-based
Plasmodium falciparum [12] = assay: Antiplasmodial activity against chloroquine-sensitive ring form of Plasmodium falciparum 3D7 infected in RBC after 72 hrs by SYBR green assay; type: functional, organism-based; details: 3D7, Erythrocyte; method in brief: as §2
Plasmodium falciparum [13] = assay: Plasmodicidal activity against Plasmodium falciparum 3D7A infected in erythrocytes assessed as parasite survival at 10 times IC50 pre-incubated for 24 hrs followed by compound washout and measured after 24 hrs by […] incorporation assay (reference value: 100%); type: functional
Plasmodium falciparum [14] = assay: Plasmodicidal activity against Plasmodium falciparum 3D7A infected in erythrocytes assessed as parasite survival at 10 times IC50 pre-incubated for 48 hrs followed by compound washout and measured after 24 hrs by […] incorporation assay (reference value: 100%); type: functional
Mus musculus [15] = assay: Toxicity in Swiss mouse assessed as survival at 1000 mg/kg, ip measured up to 30 days; type: organism-based; details: in vivo, 720 h
Method in brief: (§3)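 Single 1000 mg/kg dose given to mice by gavage or ip injection, 3 mice per group. Survival and body weight followed against untreated controls over 30 days of observation.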

Mus musculus [16] = assay: Toxicity in Swiss mouse assessed as effect on body weight at 1000 mg/kg, ip measured after 30 days; type: organism-based; details: in vivo, 720 h; method in brief: as §3

| SMILES | pIC50 (Plasmodium falciparum [1]) | pEC50 (HepG2) | selectivity ratio [2] | also measured |
| --- | --- | --- | --- | --- |
| Brc1ccc(-c2nc3ccccc3c3cc[nH]c23)cc1 | < 5.00 | – | – | – |
| Brc1ccc2c(-c3nc4ccccc4c4cc[nH]c34)c[nH]c2c1 | 5.21 | 4.38 | 7 | – |
| COc1ccc2c(c1)nc(-c1ccc([N+](=O)[O-])cc1)c1[nH]ccc12 | 5.72 | 3.84 | 76 | – |
| COC(=O)c1ccc(-c2nc3ccccc3c3cc[nH]c23)cc1 | 5.40 | < 3.60 | > 63 | IC50 (Plasmodium falciparum [1]): 3.98 µM |
| COc1ccc2c(c1)nc(-c1c[nH]c3ccccc13)c1[nH]ccc12 | 7.21 | 4.70 | 328 | IC50 (Plasmodium falciparum [1]): 0.0617 µM |
| COc1ccc2c(c1)nc(CC(C)C)c1[nH]ccc12 | 6.30 | 4.46 | > 70 | Activity (Plasmodium berghei [3]): 0%; pIC50 (Plasmodium falciparum [4]): 6.40; Activity (Plasmodium berghei [5]): 0%; Survival (Plasmodium berghei [6]): 23 days; Activity (Plasmodium berghei [7]): 0%; pIC50 (Plasmodium falciparum [8]): 6.38; pIC50 (Plasmodium falciparum [9]): 6.38; remaining at 0.5 h, 4 µM [10]: 24%; Activity (Plasmodium falciparum [11]): Active; pIC50 (Plasmodium falciparum [12]): 6.30 |
| COc1cc(OC)cc(-c2nc3cc(OC)ccc3c3cc[nH]c23)c1 | 6.00 | < 3.60 | > 250 | IC50 (Plasmodium falciparum [1]): 1 µM |
| c1ccc2c(c1)nc(-c1c[nH]c3ccccc13)c1[nH]ccc12 [MARINOQUINOLINE E] | 4.98 | < 3.12 | > 72 | – |
| CCc1nc(N)nc(N)c1-c1ccc(Cl)cc1 [PYRIMETHAMINE] | – | – | – | Survival (Plasmodium falciparum [13]): 55%; Survival (Plasmodium falciparum [14]): 11% |
| COc1ccc2c(c1)nc(-c1ccc(N(C)C)cc1)c1[nH]ccc12 | 6.40 | 4.70 | 50 | – |
| COc1ccc2c(c1)nc(-c1ccc(C(=O)O)cc1)c1[nH]ccc12 | < 5.00 | – | – | – |
| Nc1ccc(-c2nc3ccccc3c3cc[nH]c23)cc1 | 5.11 | 4.39 | 5 | – |
| O=[N+]([O-])c1ccc(-c2nc3ccccc3c3cc[nH]c23)cc1 | < 5.00 | – | – | – |
| COc1ccc2c(c1)nc(C)c1[nH]ccc12 | 4.98 | < 3.12 | > 71 | – |
| O=C1C(O)=C([C@H]2CC[C@H](c3ccc(Cl)cc3)CC2)C(=O)c2ccccc21 [ATOVAQUONE] | – | – | – | Survival (Plasmodium falciparum [13]): 68%; Survival (Plasmodium falciparum [14]): 40% |
| COc1ccc2c(c1)nc(-c1ccc(Cl)cc1)c1[nH]ccc12 | 6.22 | < 3.60 | > 417 | Activity (Plasmodium berghei [3]): 0%; pIC50 (Plasmodium falciparum [4]): 6.30; Activity (Mus musculus [15]): Non-Toxic; Activity (Plasmodium berghei [5]): 0%; Survival (Plasmodium berghei [6]): 22 days; Activity (Plasmodium berghei [7]): 0%; pIC50 (Plasmodium falciparum [8]): 6.34; Activity (Mus musculus [16]): Non-Toxic; pIC50 (Plasmodium falciparum [9]): 6.42; remaining at 0.5 h, 4 µM [10]: 15%; Activity (Plasmodium falciparum [11]): Active; pIC50 (Plasmodium falciparum [12]): 6.22 |
| CCc1nc2ccccc2c2cc[nH]c12 | 5.14 | 3.82 | 21 | – |
| c1ccc2[nH]c(-c3nc4ccccc4c4cc[nH]c34)cc2c1 | 5.32 | 3.13 | 155 | – |
| CC(C)Cc1nc2ccccc2c2cc[nH]c12 | 5.39 | < 3.60 | > 61 | – |
| COc1cc(OC)cc(-c2nc3ccccc3c3cc[nH]c23)c1 | 5.31 | < 3.60 | > 51 | – |

| SMILES | pIC50 (Plasmodium falciparum [1]) | pEC50 (HepG2) | selectivity ratio [2] | also measured |
| --- | --- | --- | --- | --- |
| c1ccc(Cc2nc3ccccc3c3cc[nH]c23)cc1 [MARINOQUINOLINE C] | < 5.00 | – | – | – |
| c1ccc(-c2nc3ccccc3c3cc[nH]c23)cc1 | 5.00 | < 3.12 | > 75 | – |
| COC(=O)c1ccc(-c2nc3cc(OC)ccc3c3cc[nH]c23)cc1 | 5.89 | < 3.60 | > 192 | – |
| Brc1ccc2c(c1)nc(-c1c[nH]c3ccccc13)c1[nH]ccc12 | 5.10 | < 3.60 | > 32 | – |
| COc1ccc2c(c1)nc(-c1ccccc1)c1[nH]cc(Br)c12 | 5.68 | 3.95 | 53 | – |
| Clc1ccc(-c2nc3ccccc3c3cc[nH]c23)cc1 | 4.98 | < 3.60 | > 24 | – |
| COc1ccc2c(c1)nc(C)c1[nH]cc(Br)c12 | 5.27 | < 3.60 | > 46 | – |
| COc1ccc2c(c1)nc(-c1ccccc1)c1[nH]ccc12 | 5.62 | 4.22 | 25 | – |
| COc1ccc(-c2nc3ccccc3c3cc[nH]c23)cc1 | 5.17 | < 3.60 | > 37 | – |
| COc1cc(-c2nc3ccccc3c3cc[nH]c23)cc(OC)c1OC | 5.04 | 4.00 | 11 | – |
| COc1ccc2c(c1)nc(Cc1ccccc1)c1[nH]ccc12 | 4.84 | 3.32 | 33 | – |
| C[C@H]1[C@H](OC(=O)CCC(=O)O)O[C@@H]2O[C@@]3(C)CC[C@H]4[C@H](C)CC[C@@H]1[C@@]24OO3 [ARTESUNATE] | – | – | – | Survival (Plasmodium falciparum [13]): 14%; Survival (Plasmodium falciparum [14]): 5% |
| Brc1c[nH]c2c(-c3c[nH]c4ccccc34)nc3ccccc3c12 | < 5.00 | – | – | – |
| Cc1nc2ccccc2c2cc[nH]c12 [MARINOQUINOLINE A] | < 5.00 | – | – | – |
| COc1ccc2c(c1)nc(-c1ccc(NC(C)=O)cc1)c1[nH]ccc12 | < 5.00 | – | – | IC50 (Plasmodium falciparum [1]): > 10 µM |
| O=C(O)c1ccc(-c2nc3ccccc3c3cc[nH]c23)cc1 | 4.92 | 4.09 | 7 | – |
| CCc1nc2cc(OC)ccc2c2cc[nH]c12 | < 5.00 | – | – | – |
| COc1ccc2c(c1)nc(-c1ccc(N)cc1)c1[nH]ccc12 | 5.89 | < 3.12 | > 576 | – |
| Brc1ccc2[nH]cc(-c3nc4ccccc4c4cc[nH]c34)c2c1 | 4.91 | 4.03 | 8 | IC50 (Plasmodium falciparum [1]): 12.3 µM |
| CN(C)c1ccc(-c2nc3ccccc3c3cc[nH]c23)cc1 | 5.24 | < 3.22 | > 104 | – |
